Data published in ChEMBL document CHEMBL4028873, “The Discovery of a Dual TTK Protein Kinase/CDC2-Like Kinase (CLK2) Inhibitor for the Treatment of Triple Negative Breast Cancer Initiated from a Phenotypic Screen” (J Med Chem, 2017).

How the values were obtained:
[1] = Mean residence time in rat at 2 mg/kg, iv; format: ADME, organism-based; conditions: in vivo
[2] = target: Phosphorylase b kinase gamma catalytic chain, skeletal muscle/heart isoform (Homo sapiens, UniProt Q16816); assay: Inhibition of full length human GST-tagged PHKG1 expressed in baculovirus by Z'-LYTE assay
Sequence of Phosphorylase b kinase gamma catalytic chain, skeletal muscle/heart isoform (Q16816 whole entry, canonical isoform): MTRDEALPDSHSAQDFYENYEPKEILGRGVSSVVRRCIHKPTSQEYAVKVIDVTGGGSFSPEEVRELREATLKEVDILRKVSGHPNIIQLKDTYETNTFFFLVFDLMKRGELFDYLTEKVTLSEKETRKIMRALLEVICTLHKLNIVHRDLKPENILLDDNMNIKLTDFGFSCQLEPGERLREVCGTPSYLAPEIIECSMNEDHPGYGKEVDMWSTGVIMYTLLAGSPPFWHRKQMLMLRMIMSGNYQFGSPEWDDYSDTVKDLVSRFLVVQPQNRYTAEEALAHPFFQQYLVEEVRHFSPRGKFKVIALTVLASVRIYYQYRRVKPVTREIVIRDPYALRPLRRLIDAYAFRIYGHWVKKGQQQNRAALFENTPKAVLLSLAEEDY

[3] = target: T1, Phosphatidylinositol 5-phosphate 4-kinase type-2 gamma (Homo sapiens) (UniProt Q8TBX8); assay: Binding affinity to PIP4K2C in human HCT116 cell lysate at 3 uM after 1 hr by LC-MS/MS analysis
T1 sequence (whole entry): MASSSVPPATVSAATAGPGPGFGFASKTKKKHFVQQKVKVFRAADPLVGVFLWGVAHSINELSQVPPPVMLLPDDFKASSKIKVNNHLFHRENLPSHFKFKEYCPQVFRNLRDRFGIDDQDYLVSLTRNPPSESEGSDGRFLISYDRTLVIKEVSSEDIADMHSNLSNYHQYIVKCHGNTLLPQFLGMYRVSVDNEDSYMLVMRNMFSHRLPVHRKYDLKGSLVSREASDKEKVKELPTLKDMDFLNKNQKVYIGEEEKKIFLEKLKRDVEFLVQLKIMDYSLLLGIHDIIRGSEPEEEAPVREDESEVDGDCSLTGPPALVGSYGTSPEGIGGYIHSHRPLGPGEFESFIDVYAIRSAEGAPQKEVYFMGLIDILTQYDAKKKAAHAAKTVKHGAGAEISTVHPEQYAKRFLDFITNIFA
Summary of the method: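 ActivX KiNative cellular kinase profiling. HCT-116 cells were grown in RPMI-1640 with 10% FBS and exposed to compound at 3 μM for 1 h, with DMSO-only controls. Cells were then washed with ice-cold PBS, scraped, pelleted and stored at −80 °C. Kinase binding was reported as percent occupancy relative to the untreated controls.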

[4] = tested on: ZR-75-30; assay: Antiproliferative activity against human ZR75-30 cells after 3 days by CellTiter-Glo assay; format: cell-based; conditions: zr-75-30, 72 h
Summary of the method: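 Cell lines kept in vendor-recommended growth media; 3-day compound exposure, then CellTiter-Glo luminescence read. Percent inhibition per concentration normalized to DMSO control, triplicate wells.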

[5] = tested on: CAL-51; assay: Antiproliferative activity against human CAL51 cells xenografted in SCID mouse assessed as tumor growth inhibition at 10 mg/kg, iv administered every 3 days for 16 days relative to control; format: functional; conditions: CAL-51, iv, read-out: TGI
Summary of the method: (§1)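 Mice bearing tumors of about 125 mm3 randomized (n = 8−10/group) and given compound intravenously at the listed doses and schedules. Tumors measured twice weekly by digital caliper on long and short axes; volume = width² × length/2.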

[6] = tested on: Mus musculus; assay: Toxicity in SCID mouse xenografted with human CAL51 cells assessed as loss in body weight at 20 mg/kg, iv administered every 3 days for 16 days relative to control; format: organism-based; conditions: in vivo
[7] = tested on: CAL-51; assay: Antiproliferative activity against human CAL51 cells xenografted in SCID mouse assessed as tumor growth inhibition at 20 mg/kg, iv administered every 7 days for 16 days relative to control; format: functional; conditions: CAL-51, iv, read-out: TGI; summary of the method: as §1
[8] = MRT in SCID mouse at 5 mg/kg, iv; format: ADME, organism-based; conditions: in vivo
[9] = target: Dual specificity protein kinase CLK2 (Homo sapiens) (UniProt P49760); conditions: 3 uM
Sequence of Dual specificity protein kinase CLK2 (Homo sapiens) (P49760 whole entry, looked up): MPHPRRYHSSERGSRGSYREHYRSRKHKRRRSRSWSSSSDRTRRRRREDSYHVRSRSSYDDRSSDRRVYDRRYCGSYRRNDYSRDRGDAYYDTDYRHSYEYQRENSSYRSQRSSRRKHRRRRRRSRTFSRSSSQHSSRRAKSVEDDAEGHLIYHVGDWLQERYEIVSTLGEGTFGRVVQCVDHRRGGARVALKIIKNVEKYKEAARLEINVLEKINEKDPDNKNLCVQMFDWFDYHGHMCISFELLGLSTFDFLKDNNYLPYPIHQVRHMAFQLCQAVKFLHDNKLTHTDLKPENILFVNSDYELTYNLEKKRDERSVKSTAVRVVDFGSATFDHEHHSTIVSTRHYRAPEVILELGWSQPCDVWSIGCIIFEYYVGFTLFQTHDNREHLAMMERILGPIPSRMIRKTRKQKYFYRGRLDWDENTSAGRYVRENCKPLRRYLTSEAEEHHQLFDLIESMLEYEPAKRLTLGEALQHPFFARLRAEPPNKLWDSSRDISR

[10] = target: Dual specificity tyrosine-phosphorylation-regulated kinase 1A (Homo sapiens, UniProt Q13627); conditions: 3 uM
[11] = target: Dual specificity tyrosine-phosphorylation-regulated kinase 1B (Homo sapiens, UniProt Q9Y463); conditions: 3 uM
Sequence of Dual specificity tyrosine-phosphorylation-regulated kinase 1B (Q9Y463 whole entry, looked up): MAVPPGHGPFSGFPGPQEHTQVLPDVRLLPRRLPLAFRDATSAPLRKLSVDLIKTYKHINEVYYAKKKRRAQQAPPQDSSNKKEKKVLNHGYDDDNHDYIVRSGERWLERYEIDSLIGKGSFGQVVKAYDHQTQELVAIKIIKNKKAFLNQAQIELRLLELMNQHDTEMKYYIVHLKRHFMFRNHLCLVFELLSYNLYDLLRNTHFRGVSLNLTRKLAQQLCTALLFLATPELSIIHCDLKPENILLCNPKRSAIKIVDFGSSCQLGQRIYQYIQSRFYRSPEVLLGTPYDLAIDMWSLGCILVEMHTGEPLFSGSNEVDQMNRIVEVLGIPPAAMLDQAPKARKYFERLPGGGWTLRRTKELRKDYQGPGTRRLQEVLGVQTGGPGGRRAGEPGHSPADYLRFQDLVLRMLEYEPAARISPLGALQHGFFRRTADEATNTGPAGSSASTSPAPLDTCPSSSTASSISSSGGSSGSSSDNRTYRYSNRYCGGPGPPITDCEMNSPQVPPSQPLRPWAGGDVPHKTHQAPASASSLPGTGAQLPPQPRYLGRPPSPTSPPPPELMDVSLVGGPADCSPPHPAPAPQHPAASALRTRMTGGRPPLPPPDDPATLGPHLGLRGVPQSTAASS

[12] = target: Dual specificity protein kinase CLK1 (Homo sapiens) (UniProt P49759); conditions: 3 uM
Sequence of Dual specificity protein kinase CLK1 (Homo sapiens) (P49759 whole entry, looked up): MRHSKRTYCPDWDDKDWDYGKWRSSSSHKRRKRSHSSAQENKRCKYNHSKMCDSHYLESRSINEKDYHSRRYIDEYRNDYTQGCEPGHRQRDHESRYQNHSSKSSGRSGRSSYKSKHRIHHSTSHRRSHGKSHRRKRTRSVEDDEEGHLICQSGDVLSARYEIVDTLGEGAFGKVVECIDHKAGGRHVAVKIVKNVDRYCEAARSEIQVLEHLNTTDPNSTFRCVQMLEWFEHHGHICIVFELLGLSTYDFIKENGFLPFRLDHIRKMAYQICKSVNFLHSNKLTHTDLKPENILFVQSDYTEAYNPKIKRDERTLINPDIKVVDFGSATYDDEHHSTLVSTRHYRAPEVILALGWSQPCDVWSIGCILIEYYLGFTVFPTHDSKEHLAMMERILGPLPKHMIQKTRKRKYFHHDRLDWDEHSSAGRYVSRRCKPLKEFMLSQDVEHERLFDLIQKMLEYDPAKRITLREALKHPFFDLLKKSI

- MRT [1]: 4.1 h
- IC50 [2]: 136 nM
- Activity [3]: > 75%
- MRT [8]: 5.2 h
- inhibition [9]: > 80%
- inhibition [10]: > 80%
- inhibition [11]: > 80%
- inhibition [12]: > 80%
Structure (SMILES): CNC(=O)c1ccc(Nc2nc(OC3CCCC3)c3c(-c4ccc5nc(C)oc5c4)c[nH]c3n2)c(OC)c1
- Activity [4]: Non-Toxic
- inhibition in vivo at 10 mg/kg [5]: 71%
- Activity [6]: 17%
- inhibition in vivo at 20 mg/kg [7]: 70%
